Experimental data of several laboratories.
Each line is one published result; the experiments were not run side by side.
ST14: Suppressor of tumorigenicity 14 protein (ST14, Homo sapiens, UniProt Q9Y5Y6)
CDK2 with cyclin A2: Cyclin-dependent kinase 2, with cyclin A2 (CDK2, Homo sapiens, UniProt P24941)

| Compound | target | assay | setting | quantity | value |
| --- | --- | --- | --- | --- | --- |
| C=CC(=O)N1CCC(COCC(=O)N2CCN(c3nc(-c4cnc(N)nc4C(F)F)nc(N4CCOC[C@@H]4C)n3)CC2)CC1 | Mitogen-activated protein kinase kinase kinase kinase 1 (MAP4K1, Homo sapiens, UniProt Q92918) | binding, competition with immobilised ligand | 1 µM | remaining binding | 100% |
| N=C(N)NCCC[C@H](NC(=O)[C@H](Cc1cccc(I)c1)NC(=O)[C@H](Cc1cscn1)NC(=O)CCc1ccccc1)C(=O)c1nc2ccccc2s1 | ST14 | enzyme activity, inhibitor | 0.1 µM | remaining activity | 79% |
| C[C@H]1c2nc3ccccc3c(-c3ccccc3)c2[C@H]2C[C@@H]1N(Cc1ccccc1)C[C@]2(C)O | Delta-type opioid receptor (Oprd1, Rattus norvegicus, UniProt P33533) | ligand displacement, radioligand | 1 µM | inhibition | 0% |
| CC(C)C(C)(NC(=O)[C@H](Cc1cscn1)NC(=O)CCc1ccccc1)C(=O)N[C@@H](CCCNC(=N)N)C(=O)c1nc2ccccc2s1 (stereo partly drawn) | ST14 | enzyme activity, inhibitor | 0.1 µM | remaining activity | 83% |
| CC(=O)Nc1c(N)nc(SCC(=O)N/N=C/c2ccc([N+](=O)[O-])cc2)[nH]c1=O | CDK2 with cyclin A2 | enzyme activity, inhibitor | 1 µM | inhibition | 67.2% |
| N=C(N)NCCC[C@H](NC(=O)[C@H](CC1CC1)NC(=O)[C@H](Cc1cscn1)NC(=O)CCc1ccccc1)C(=O)c1nc2ccccc2s1 | ST14 | enzyme activity, inhibitor | 0.1 µM | remaining activity | 68% |
| Cc1cc([C@@H](C)Nc2ccccc2C(=O)O)c2nc(N3CCC(F)(F)CC3)c(C#N)c(=O)n2c1 | Tyrosine-protein kinase ZAP-70 (ZAP70, Homo sapiens, UniProt P43403) | binding, competition with immobilised ligand | 1 µM | remaining binding | 100% |
| N=C(N)NCCC[C@H](NC(=O)C1(NC(=O)[C@H](Cc2cscn2)NC(=O)CCc2ccccc2)CCCC1)C(=O)c1nc2ccccc2s1 | ST14 | enzyme activity, inhibitor | 0.1 µM | remaining activity | 84% |
| O=C(COP(=O)(O)O)[C@@H](O)[C@H](O)[C@H](O)COP(=O)(O)O | Glyceraldehyde-3-phosphate dehydrogenase (GAPDH, Homo sapiens, UniProt P04406) | thermal stability | 5 mM, lysate | ΔTm | 5.9 °C |
| COc1cc(-c2cncc3c2CN(C)Cc2cc(N4CCNCC4)ccc2-3)cc(OC)c1OC | Angiopoietin-1 receptor (TEK, Homo sapiens, UniProt Q02763, Y897S) | enzyme activity, inhibitor | 1 µM | remaining activity | 102% |
| CC(=O)c1c(C)c2cnc(Nc3ccc(N4CCNCC4)cn3)nc2n(C2CCCC2)c1=O | Cyclin-dependent kinase 2 (CDK2, Homo sapiens, UniProt P24941) | enzyme activity, inhibitor, ADP detection | 1 µM | activity vs control | 79% |
| CNC(=O)c1cc(Oc2ccc(NC(=O)Nc3ccc(Cl)c(C(F)(F)F)c3)cc2)ccn1 | CDK2 with cyclin A2 | enzyme activity, inhibitor | 10 nM | inhibition | 36.7% |
| CNc1ncc2c(/C=C/C(=O)N3CCC(OC)CC3)nn(Cc3cccc(C(F)(F)F)c3)c2n1 | Mitogen-activated protein kinase 10 (MAPK10, Homo sapiens, UniProt P53779) | enzyme activity, inhibitor, radiometric | 1 µM | remaining activity | 87% |
| CC(=O)Nc1c(N)nc(SCC(=O)NN)[nH]c1=O | CDK2 with cyclin A2 | enzyme activity, inhibitor | 20 nM | inhibition | 30.9% |
| CC(C)[C@@H](CC(=O)N[C@@H](CCCNC(=N)N)C(=O)c1nc2ccccc2s1)NC(=O)[C@H](Cc1cscn1)NC(=O)CCc1ccccc1 | ST14 | enzyme activity, inhibitor | 0.1 µM | remaining activity | 81% |
